ChEMBL document CHEMBL4406821, “Novel dual inhibitors targeting CDK4 and VEGFR2 synergistically suppressed cancer progression and angiogenesis” (Eur J Med Chem, 2019)
Calls of active or inactive are those of the source. The rule behind the calls is not given here.

How the values were obtained:
T47D [1] = experiment: Induction of apoptosis in human T47D cells assessed as increase in early apoptotic cells at 20 to 40 nM incubated for 48 hrs by annexin V FITC and propidium iodide staining based flow cytometry; type: functional, cell-based
In short: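 Annexin V-FITC/PI double staining with flow-cytometric readout. MDA-MB-231, T-47D, SiHa and HeLa cells were treated with graded concentrations for 48 h. MDA-MB-231 and T-47D were grown in DMEM and SiHa in 1640 medium, each with 10% FBS and 1% penicillin/streptomycin at 37°C under 5% CO2. Early- and late-stage apoptotic fractions were scored.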

[2] = Half life in Sprague-Dawley rat at 10 mg/kg, po by HPLC-MS analysis; type: ADME, organism-based; details: in vivo
In short: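 Rats fitted with jugular vein catheters for serial blood sampling. Compound dissolved in saline with 5% (v/v) DMSO and given as a single 10 mg/kg dose iv or po after an overnight fast, n = 5 per group. Plasma isolated at once and measured by HPLC with tandem MS detection. Parameters derived by noncompartmental fitting.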

[3] = system: Mast/stem cell growth factor receptor Kit (Homo sapiens), P10721 [D816H]; experiment: Inhibition of recombinant human cKIT D816H mutant (544 to end residues) at 1 uM using GGMEDIYFEFMGG as substrate incubated for 40 mins in presence of [gamma-33P]-ATP by scintillation counting method relative to control
In short: (§1)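 Tested at a single 1 uM in an outsourced commercial kinase-profiling panel, read as percent inhibition. Each value is the mean of two independent experiments.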

[4] = biological target: Eukaryotic elongation factor 2 kinase (Homo sapiens) (UniProt O00418); experiment: Inhibition of recombinant human eEF-2K (2 to end residues) at 1 uM using RKKFGESEKTKTKEFL as substrate incubated for 40 mins in presence of [gamma-33P]-ATP by scintillation counting method relative to control; in short: as §1
[5] = biological target: Macrophage colony-stimulating factor 1 receptor (Homo sapiens) (UniProt P07333); experiment: Inhibition of recombinant human FMS (538 to end residues) at 1 uM using KKKSPGEYVNIEF as substrate incubated for 40 mins in presence of [gamma-33P]-ATP by scintillation counting method relative to control
[6] = biological target: Inhibitor of nuclear factor kappa-B kinase subunit beta (Homo sapiens) (UniProt O14920); experiment: Inhibition of recombinant human full length IKKbeta at 1 uM using peptide as substrate incubated for 40 mins in presence of [gamma-33P]-ATP by scintillation counting method relative to control
Inhibitor of nuclear factor kappa-B kinase subunit beta (Homo sapiens), sequence (O14920 whole entry, the tested form may be a part): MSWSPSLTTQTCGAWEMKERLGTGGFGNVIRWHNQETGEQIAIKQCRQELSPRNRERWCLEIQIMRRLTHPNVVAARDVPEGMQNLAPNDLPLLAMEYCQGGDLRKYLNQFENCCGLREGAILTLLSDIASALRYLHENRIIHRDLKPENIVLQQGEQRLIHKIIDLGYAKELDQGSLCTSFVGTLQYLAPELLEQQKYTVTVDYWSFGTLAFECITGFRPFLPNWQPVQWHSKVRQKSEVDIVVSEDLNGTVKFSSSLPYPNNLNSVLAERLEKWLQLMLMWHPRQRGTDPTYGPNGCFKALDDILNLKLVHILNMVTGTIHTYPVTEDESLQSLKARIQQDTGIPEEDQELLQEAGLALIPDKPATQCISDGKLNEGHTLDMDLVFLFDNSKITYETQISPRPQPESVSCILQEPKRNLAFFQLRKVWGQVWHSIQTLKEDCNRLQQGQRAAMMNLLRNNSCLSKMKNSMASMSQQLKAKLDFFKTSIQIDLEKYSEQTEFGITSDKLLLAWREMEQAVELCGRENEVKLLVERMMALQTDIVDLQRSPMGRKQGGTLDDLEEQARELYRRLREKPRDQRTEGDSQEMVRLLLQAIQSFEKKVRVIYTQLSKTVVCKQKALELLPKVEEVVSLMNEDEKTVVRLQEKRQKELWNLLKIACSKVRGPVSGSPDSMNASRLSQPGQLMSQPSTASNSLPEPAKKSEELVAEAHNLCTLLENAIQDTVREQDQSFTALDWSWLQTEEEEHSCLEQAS

[7] = biological target: Mitogen-activated protein kinase kinase kinase 9 (Homo sapiens) (UniProt P80192); experiment: Inhibition of recombinant human MLK1 (134 to 414 residues) at 1 uM using casein as substrate incubated for 40 mins in presence of [gamma-33P]-ATP by scintillation counting method relative to control
[8] = biological target: Serine/threonine-protein kinase Nek2 (Homo sapiens) (UniProt P51955); experiment: Inhibition of recombinant human full length NEK2 at 1 uM using myelin basic protein as substrate incubated for 40 mins in presence of [gamma-33P]-ATP by scintillation counting method relative to control
[9] = biological target: cGMP-dependent protein kinase 1 (Homo sapiens) (UniProt Q13976); experiment: Inhibition of recombinant human full length PKG1beta at 1 uM using RRRLSFAEPG as substrate incubated for 40 mins in presence of [gamma-33P]-ATP by scintillation counting method relative to control
cGMP-dependent protein kinase 1 (Homo sapiens), sequence (Q13976 whole entry, the tested form may be a part): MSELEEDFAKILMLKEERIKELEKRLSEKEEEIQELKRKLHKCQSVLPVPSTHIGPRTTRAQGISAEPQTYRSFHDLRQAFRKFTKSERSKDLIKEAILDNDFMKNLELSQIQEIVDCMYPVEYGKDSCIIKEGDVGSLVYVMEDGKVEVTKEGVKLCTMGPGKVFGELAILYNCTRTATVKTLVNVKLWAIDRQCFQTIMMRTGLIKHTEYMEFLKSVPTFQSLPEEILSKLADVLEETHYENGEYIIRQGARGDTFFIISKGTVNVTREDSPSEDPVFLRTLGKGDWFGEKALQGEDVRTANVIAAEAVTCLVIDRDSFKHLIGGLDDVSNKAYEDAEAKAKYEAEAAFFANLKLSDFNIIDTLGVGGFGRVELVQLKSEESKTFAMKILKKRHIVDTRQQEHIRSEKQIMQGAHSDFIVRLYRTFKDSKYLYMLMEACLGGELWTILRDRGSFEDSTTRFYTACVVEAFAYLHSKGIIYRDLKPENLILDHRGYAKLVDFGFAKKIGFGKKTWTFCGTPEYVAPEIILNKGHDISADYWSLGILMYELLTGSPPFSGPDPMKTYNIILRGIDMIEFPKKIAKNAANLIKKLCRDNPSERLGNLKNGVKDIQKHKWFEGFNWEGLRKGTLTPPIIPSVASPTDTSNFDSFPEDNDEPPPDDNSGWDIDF

[10] = biological target: Receptor-interacting serine/threonine-protein kinase 2 (Homo sapiens) (UniProt O43353); experiment: Inhibition of recombinant human RIPK2 (1 to 299 residues) at 1 uM using myelin basic protein as substrate incubated for 40 mins in presence of [gamma-33P]-ATP by scintillation counting method relative to control
[11] = biological target: Ribosomal protein S6 kinase alpha-6 (Homo sapiens) (UniProt Q9UK32); experiment: Inhibition of recombinant human full length RSK4 at 1 uM using LRRASLG as substrate incubated for 40 mins in presence of [gamma-33P]-ATP by scintillation counting method relative to control
[12] = biological target: Serine/threonine-protein kinase TAO2 (Homo sapiens) (UniProt Q9UL54); experiment: Inhibition of recombinant human TAO2 (1 to 320 residues) at 1 uM using myelin basic protein as substrate incubated for 40 mins in presence of [gamma-33P]-ATP by scintillation counting method relative to control; in short: as §1
[13] = biological target: Phosphatidylinositol 4-phosphate 3-kinase C2 domain-containing subunit alpha (Homo sapiens) (UniProt O00443); experiment: Inhibition of recombinant human PI3KC2alpha (299 to end residues) at 1 uM using phosphatidylinositol as substrate incubated for 40 mins in presence of [gamma-33P]-ATP by scintillation counting method relative to control; in short: as §1
Phosphatidylinositol 4-phosphate 3-kinase C2 domain-containing subunit alpha (Homo sapiens), sequence (O00443 whole entry, the tested form may be a part): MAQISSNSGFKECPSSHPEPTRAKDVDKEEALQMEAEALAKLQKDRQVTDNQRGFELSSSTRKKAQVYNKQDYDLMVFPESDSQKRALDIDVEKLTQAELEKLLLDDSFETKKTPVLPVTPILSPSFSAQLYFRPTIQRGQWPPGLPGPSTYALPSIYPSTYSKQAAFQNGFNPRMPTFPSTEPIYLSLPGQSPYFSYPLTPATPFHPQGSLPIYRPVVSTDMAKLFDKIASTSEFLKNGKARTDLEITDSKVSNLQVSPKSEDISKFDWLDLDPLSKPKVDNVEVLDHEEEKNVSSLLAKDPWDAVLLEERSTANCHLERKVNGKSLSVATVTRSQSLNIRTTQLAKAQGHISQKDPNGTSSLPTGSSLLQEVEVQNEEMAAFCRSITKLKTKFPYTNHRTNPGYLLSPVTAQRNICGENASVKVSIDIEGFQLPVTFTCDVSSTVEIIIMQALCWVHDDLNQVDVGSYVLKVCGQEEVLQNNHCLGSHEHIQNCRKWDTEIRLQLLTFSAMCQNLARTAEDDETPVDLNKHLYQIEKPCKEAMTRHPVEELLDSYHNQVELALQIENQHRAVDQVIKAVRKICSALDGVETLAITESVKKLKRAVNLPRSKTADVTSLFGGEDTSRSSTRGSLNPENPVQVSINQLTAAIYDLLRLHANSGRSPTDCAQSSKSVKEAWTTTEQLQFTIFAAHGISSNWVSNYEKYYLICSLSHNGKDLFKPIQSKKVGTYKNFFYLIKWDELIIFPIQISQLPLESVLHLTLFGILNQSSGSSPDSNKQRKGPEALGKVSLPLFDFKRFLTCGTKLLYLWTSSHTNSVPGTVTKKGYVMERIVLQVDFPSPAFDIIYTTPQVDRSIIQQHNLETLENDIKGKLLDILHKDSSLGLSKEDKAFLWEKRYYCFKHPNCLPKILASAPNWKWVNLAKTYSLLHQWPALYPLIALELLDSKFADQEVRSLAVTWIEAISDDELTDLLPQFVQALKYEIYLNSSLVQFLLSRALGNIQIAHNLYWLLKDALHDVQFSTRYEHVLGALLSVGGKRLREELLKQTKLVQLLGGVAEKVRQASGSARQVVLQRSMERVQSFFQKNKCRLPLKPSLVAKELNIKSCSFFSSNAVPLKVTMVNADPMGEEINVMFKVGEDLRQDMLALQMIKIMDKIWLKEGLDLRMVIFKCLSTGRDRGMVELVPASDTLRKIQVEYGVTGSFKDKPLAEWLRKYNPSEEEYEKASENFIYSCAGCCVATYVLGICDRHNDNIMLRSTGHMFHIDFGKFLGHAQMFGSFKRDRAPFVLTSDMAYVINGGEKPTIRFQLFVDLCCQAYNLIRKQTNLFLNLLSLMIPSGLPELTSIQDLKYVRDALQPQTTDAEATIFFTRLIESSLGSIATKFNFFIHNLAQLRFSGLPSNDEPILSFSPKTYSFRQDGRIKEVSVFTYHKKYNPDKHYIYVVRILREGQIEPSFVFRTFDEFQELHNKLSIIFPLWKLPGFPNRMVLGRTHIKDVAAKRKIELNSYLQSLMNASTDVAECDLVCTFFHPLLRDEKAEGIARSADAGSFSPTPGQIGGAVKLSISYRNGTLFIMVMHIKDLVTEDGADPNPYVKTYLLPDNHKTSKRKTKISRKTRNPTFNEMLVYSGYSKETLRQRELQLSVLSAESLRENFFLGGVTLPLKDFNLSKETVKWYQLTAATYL

[14] = biological target: Phosphatidylinositol 3-kinase C2 domain-containing subunit gamma (Homo sapiens) (UniProt O75747); experiment: Inhibition of recombinant human PI3KC2gamma (468 to 1203 residues) at 1 uM using phosphatidylinositol as substrate incubated for 40 mins in presence of [gamma-33P]-ATP by scintillation counting method relative to control
[15] = biological target: PI3K p110 beta/p85 alpha (Homo sapiens) (UniProt P27986+P42338); experiment: Inhibition of recombinant human full length PI3K p110beta/p85alpha at 1 uM using phosphatidylinositol-4, 5-bisphosphate as substrate incubated for 40 mins in presence of [gamma-33P]-ATP by scintillation counting method relative to control; type: protein-complex assay
PI3K p110 beta/p85 alpha (Homo sapiens), sequence (P27986 2-724 limits assumed): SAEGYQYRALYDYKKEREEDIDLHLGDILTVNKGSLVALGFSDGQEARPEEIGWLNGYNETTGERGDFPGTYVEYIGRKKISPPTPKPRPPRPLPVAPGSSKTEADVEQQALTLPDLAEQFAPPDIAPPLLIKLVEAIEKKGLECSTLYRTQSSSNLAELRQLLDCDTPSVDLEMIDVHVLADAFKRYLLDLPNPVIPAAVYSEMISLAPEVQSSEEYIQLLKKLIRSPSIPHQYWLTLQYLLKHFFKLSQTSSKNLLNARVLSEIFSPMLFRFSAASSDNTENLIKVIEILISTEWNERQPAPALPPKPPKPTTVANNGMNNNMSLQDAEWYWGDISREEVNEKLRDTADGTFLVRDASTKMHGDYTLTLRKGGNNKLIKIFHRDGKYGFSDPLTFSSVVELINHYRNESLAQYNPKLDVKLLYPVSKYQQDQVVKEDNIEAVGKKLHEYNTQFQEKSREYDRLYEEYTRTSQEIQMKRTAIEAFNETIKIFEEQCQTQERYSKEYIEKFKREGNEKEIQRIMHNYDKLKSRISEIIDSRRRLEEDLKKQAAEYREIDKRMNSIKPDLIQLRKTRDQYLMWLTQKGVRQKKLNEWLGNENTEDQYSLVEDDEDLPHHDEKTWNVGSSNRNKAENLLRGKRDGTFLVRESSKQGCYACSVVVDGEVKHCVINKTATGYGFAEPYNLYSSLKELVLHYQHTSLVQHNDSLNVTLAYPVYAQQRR
PI3K p110 beta/p85 alpha (Homo sapiens), sequence (P42338 whole entry partner): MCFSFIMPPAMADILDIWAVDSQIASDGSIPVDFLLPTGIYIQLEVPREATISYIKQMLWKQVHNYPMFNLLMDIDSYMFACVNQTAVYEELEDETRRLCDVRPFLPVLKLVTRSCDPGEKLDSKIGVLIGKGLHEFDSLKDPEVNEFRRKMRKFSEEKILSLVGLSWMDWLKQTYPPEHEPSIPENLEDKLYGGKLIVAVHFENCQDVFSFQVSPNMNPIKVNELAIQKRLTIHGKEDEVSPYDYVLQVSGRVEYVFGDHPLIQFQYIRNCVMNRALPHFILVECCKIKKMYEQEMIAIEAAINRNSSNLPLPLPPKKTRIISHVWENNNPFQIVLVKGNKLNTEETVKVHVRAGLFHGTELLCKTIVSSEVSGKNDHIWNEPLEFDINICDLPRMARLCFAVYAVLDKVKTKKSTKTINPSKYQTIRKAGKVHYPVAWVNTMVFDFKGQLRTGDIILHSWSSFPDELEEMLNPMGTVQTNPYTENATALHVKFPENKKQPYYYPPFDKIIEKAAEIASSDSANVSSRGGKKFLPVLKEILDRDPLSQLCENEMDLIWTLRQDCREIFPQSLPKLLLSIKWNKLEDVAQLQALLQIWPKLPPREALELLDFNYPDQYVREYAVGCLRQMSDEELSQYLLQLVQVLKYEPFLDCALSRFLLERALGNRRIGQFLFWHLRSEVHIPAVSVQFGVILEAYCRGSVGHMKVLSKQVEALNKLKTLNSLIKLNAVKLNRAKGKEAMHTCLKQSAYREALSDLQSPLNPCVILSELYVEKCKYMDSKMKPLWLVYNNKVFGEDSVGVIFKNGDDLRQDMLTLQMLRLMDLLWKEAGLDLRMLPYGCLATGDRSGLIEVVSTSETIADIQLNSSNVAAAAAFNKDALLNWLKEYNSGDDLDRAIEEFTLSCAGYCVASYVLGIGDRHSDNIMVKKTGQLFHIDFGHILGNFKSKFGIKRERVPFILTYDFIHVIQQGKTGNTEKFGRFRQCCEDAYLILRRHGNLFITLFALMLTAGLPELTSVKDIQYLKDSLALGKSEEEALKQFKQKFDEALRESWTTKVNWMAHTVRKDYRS

[16] = biological target: Cyclin-dependent kinase 1/cyclin B1 (Homo sapiens, UniProt P06493); experiment: Inhibition of recombinant human full length CDK1/CyclinB using histone H1 as substrate incubated for 40 mins in presence of [gamma-33P]-ATP by scintillation counting method; type: protein-complex assay
[17] = system: PI3-kinase p110-alpha/p85-alpha (Homo sapiens), P27986+P42336 [E542K]; experiment: Inhibition of recombinant human full length PI3K p110alpha/p85alpha E542K mutant at 1 uM using phosphatidylinositol 4,5-bisphosphate as substrate incubated for 40 mins in presence of [gamma-33P]-ATP by scintillation counting method relative to control; type: protein-complex assay
CDK2/Cyclin A2 = CDK2/Cyclin A2 (Homo sapiens, UniProt P24941); experiment: Inhibition of recombinant human full length CDK2/CyclinA using as histone H1 substrate incubated for 40 mins in presence of [gamma-33P]-ATP by scintillation counting method; type: protein-complex assay
[18] = Toxicity in NOD/SCID BALB/c mouse xenografted with human SiHa cells assessed as effect on blood parameter by measuring platelet content at 40 mg/kg, po administered once two days for 4 times by hematology analyzer; type: organism-based; details: in vivo
T47D [19] = experiment: Inhibition of colony formation in human T47D cells at 40 nM incubated for 5 days by crystal violet staining based light microscopy; type: functional, cell-based
In short: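 MDA-MB-231, T-47D, SiHa and HeLa cells seeded at 4×10^3/well and cultured with varying concentrations of drug or vehicle for 5 days. Fixed in 20% methanol, stained with 0.5% crystal violet, photographed under light microscopy. DMEM (T-47D) with 10% FBS, 37°C, 5% CO2.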

For `Cc1ccc(NC(=O)C2(C(=O)Nc3ccc(Nc4ncc(F)c(-c5cc(F)c6nc(C)n(C(C)C)c6c5)n4)cc3)CC2)cc1`, the Activity (T47D [1]) was “Active”, the half-life [2] was 3 h and the inhibition [3] was 76%. The inhibition [4] was 0%, the inhibition [5] was 64% and the inhibition [6] was 11%. It also gave an inhibition [7] of 1%, an inhibition [8] of 57% and an inhibition [9] of 45%. It also gave an inhibition [10] of 46%, an inhibition [11] of 22% and an inhibition [12] of 0%. For the same compound, the inhibition [13] was 0%, the inhibition [14] was 38% and the inhibition [15] was 12%. The IC50 [16] was 247 nM, the inhibition [17] was 5% and the IC50 (CDK2/Cyclin A2) was 230 nM. For the same compound, the Activity [18] was “Non-Toxic”.
For `COc1cc2nccc(Oc3ccc(NC(=O)C4(C(=O)Nc5ccc(F)cc5)CC4)cc3)c2cc1OC` [CABOZANTINIB], the inhibition (T47D [19]) was “Active”.
